Source: ChEMBL document CHEMBL4513216, “Probing the Open Global Health Chemical Diversity Library for Multistage-Active Starting Points for Next-Generation Antimalarials” (ACS Infect Dis, 2020)

Experiment: Toxicity liver stage against HepG2, at 10uM
Type: cell-based
Parameters: test concentration 10 uM, cell line HepG2-A16-CD81EGFP
Settings: human, HepG2-A16-CD81EGFP cells; read-out: INHIBITION
Summary of the method: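 Uninfected HepG2-A16-CD81EGFP cells, 3 × 10^3 per well, 1536-well, plated on prespotted compound at 10 μM final, parasite-free screening media added to match infected plates; puromycin 10 μM positive, DMSO 0.5% negative; run in parallel with 48 h PbLuc assay at 37 °C, 5% CO2; viability by CellTiter-Glo luminescence, normalized to controls.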
`CCCN1CCN(C(=O)c2ccc(Cl)cn2)[C@H]2CS(=O)(=O)C[C@H]21` showed a cytotoxicity at 10 µM of -4.15%. For `N[C@H]1CN(C(=O)CCc2ccccn2)C[C@@H]1c1ccccc1`, the cytotoxicity at 10 µM was -0.23%. Compound `CCOCc1nc2c(c(NC(CC)c3ccncc3)n1)CCNCC2` (stereo unspecified) has a cytotoxicity at 10 µM of -0.0944%. `COc1cc(F)ccc1-c1cc(CO)ccn1` gave a cytotoxicity at 10 µM of 6.58%. Compound `Cc1cc(CNC(=O)C(c2ccc(F)cc2)N(C)C)n[nH]1` (stereo unspecified) has a cytotoxicity at 10 µM of -15%. With `CC(=O)Nc1ccc2nc(-c3nccn3CC(C)(C)CO)ccc2c1` the cytotoxicity at 10 µM was 3.89%. In the case of `c1cn(CC2CC2)c(C2CCN(CCC3CCOC3)CC2)n1` (stereo unspecified), the cytotoxicity at 10 µM is reported as -8.64%. `O=C(Nc1cccc2c1CCCC2)c1cccc(CN2CC[C@H](O)C2)c1` gave a cytotoxicity at 10 µM of -9.32%. `COC(=O)CC1CCN(C(=O)Nc2ccc(-c3ccn[nH]3)cc2)C1` (stereo unspecified) showed a cytotoxicity at 10 µM of 3.57%. `O=C(N[C@H]1COC[C@@H]1N1CCCC1)c1csc(Cc2ccccc2)n1` gave a cytotoxicity at 10 µM of -30.2%. `CNS(=O)(=O)CCn1cc(-c2cc3c(cc2OC)CCC3)nn1` gave a cytotoxicity at 10 µM of -2.12%. `CCN1CCN(C2(C(=O)NC3CCCC3)Cc3ccccc3C2)CC1` showed a cytotoxicity at 10 µM of -13.8%. Compound `Cc1cccc2[nH]c(C3CCCN(Cc4ccccc4C(=O)O)C3)nc12` (stereo unspecified) has a cytotoxicity at 10 µM of 7.28%. `C[C@@H]1CN(C(=O)CCCN2CCOCC2)C[C@@]1(O)C1CC1` gave a cytotoxicity at 10 µM of 4.39%. `Cc1cc(C(=O)N2CCCC3(CN(C)C(=O)O3)C2)c2ccc(F)cc2n1` (stereo unspecified) gave a cytotoxicity at 10 µM of 3.05%. Compound `Cc1ccsc1CN1CCC(c2cc(C(C)C)n[nH]2)CC1` has a cytotoxicity at 10 µM of 1.13%. In the case of `O=C(C1CNCCO1)N1CCCC(c2ccccc2)(c2ccccc2)C1` (stereo unspecified), the cytotoxicity at 10 µM is reported as 12.2%. Work on `Cc1nc(-c2cccc(N3CCC(NC4CCOCC4)CC3)c2)cs1` yielded a cytotoxicity at 10 µM of -10.1%. For `CCOc1ccccc1C(=O)N1CCCC(O)(CN(C)C)C1` (stereo unspecified), the cytotoxicity at 10 µM was -1.73%. For `O=C(O)c1cccnc1CN1CCCCC1CCc1ccccn1` (stereo unspecified), the cytotoxicity at 10 µM was 7.4%. `CC[C@@H](c1ccccc1)n1c(C2CC2)n[nH]c1=O` gave a cytotoxicity at 10 µM of -8.67%. In the case of `Cn1ccnc1CN1CCCC(CCc2ccc(F)c(F)c2)C1` (stereo unspecified), the cytotoxicity at 10 µM is reported as -6.9%. With `OCCNc1cc(-c2nccnc2N2CCCC2)c2cc[nH]c2n1` the cytotoxicity at 10 µM was -7.57%. In the case of `CN(Cc1nccn1C)c1nccc(N2CCCC(O)C2)n1` (stereo unspecified), the cytotoxicity at 10 µM is reported as -8.29%. In the case of `CCn1c(CC2CCN(S(=O)(=O)c3cccc(C)c3)CC2)nn(C)c1=O`, the cytotoxicity at 10 µM is reported as 2.01%. For `Cc1ncc(CC(=O)N2CCC(N3C[C@@H](C)O[C@@H](C)C3)CC2)c(=O)[nH]1`, the cytotoxicity at 10 µM was 3.26%. Compound `CN(c1ccncn1)C1CC2(CCN(C(=O)CCc3cccs3)C2)C1` (stereo unspecified) has a cytotoxicity at 10 µM of -1.34%. With `Cc1nc(-c2ccccc2)n(CC(=O)NC2CCCCC2)n1` the cytotoxicity at 10 µM was -1.16%. `CCOc1ccc(CC(=O)N2CCCC(n3nc(C)nc3C)C2)cc1` (stereo unspecified) gave a cytotoxicity at 10 µM of -3.18%. Compound `Cc1cnn(CC2CN(Cc3ccc(C(N)=O)cc3)CCO2)c1` (stereo unspecified) has a cytotoxicity at 10 µM of -2.28%. With `CC(C)Cc1cc(NC(=O)c2ccccn2)n(C)n1` the cytotoxicity at 10 µM was -7.22%. Work on `Cc1cc(C(=O)N2CCCC2)ccc1NCC(=O)N1CCCCC1C` (stereo unspecified) yielded a cytotoxicity at 10 µM of 5.12%. With `Cc1nn(C)c(Cl)c1C1CCCN1Cc1nc(C2CC2)no1` (stereo unspecified) the cytotoxicity at 10 µM was -6.42%. `CC(C)c1ncc2c(n1)CN(CC(=O)Nc1ccncc1)CC2` gave a cytotoxicity at 10 µM of -3.23%. Compound `CSc1nccn1-c1cccc(C(=O)NCCN2CCS(=O)(=O)CC2)c1` has a cytotoxicity at 10 µM of -3.97%. In the case of `CCn1cc(NC(=O)C2CCN(CC(=O)NCC(C)C)CC2)cn1`, the cytotoxicity at 10 µM is reported as -7.52%. In the case of `NC(=O)CC1CCCCN1C(=O)c1cccc(C(F)(F)F)c1` (stereo unspecified), the cytotoxicity at 10 µM is reported as -1.03%. `Cc1cc(C)n(-c2ccc(CNCc3ccc(F)cc3F)cn2)n1` gave a cytotoxicity at 10 µM of -12.2%. Work on `O=C(CCc1ccco1)N1CCCC(n2cccn2)C1` (stereo unspecified) yielded a cytotoxicity at 10 µM of -8.8%. `O=C(NCCNc1cnccn1)N1CCCC(N2CCCC2)C1` (stereo unspecified) showed a cytotoxicity at 10 µM of -3.12%. `COCCN1CCN(CC(C)(O)c2cccc(C(F)(F)F)c2)CC1` (stereo unspecified) gave a cytotoxicity at 10 µM of -24.2%. In the case of `CCc1ccc(OCC(O)CN2CCN(CC)CC2)cc1` (stereo unspecified), the cytotoxicity at 10 µM is reported as -6.54%. For `CS(=O)(=O)NC1CCCN(C(=O)Nc2cccnc2)C1` (stereo unspecified), the cytotoxicity at 10 µM was -14.2%. Compound `COc1ccnc(N2CCN(C(=O)CN3CCCC3=O)CC2)n1` has a cytotoxicity at 10 µM of -5.21%. For `CN(C)C1CCN(C(=O)c2ccc(Cn3ccccc3=O)o2)CC1`, the cytotoxicity at 10 µM was -2.11%. In the case of `COCCOc1ncccc1CNCc1c(C)nn(C)c1N(C)C`, the cytotoxicity at 10 µM is reported as -9.36%. For `CCc1n[nH]c(C2CN(C(=O)c3nc(C)ncc3Cl)CCO2)n1` (stereo unspecified), the cytotoxicity at 10 µM was -7.25%. With `Cc1cc(N2CCN(Cc3ccnn3C)CC2)cc(C2CCCN2)n1` (stereo unspecified) the cytotoxicity at 10 µM was 6.97%. In the case of `Cc1ccc(C2(CN3CCN(Cc4cn(C)nc4C)CC3)CC2)cc1`, the cytotoxicity at 10 µM is reported as 1.74%. `CCC(CN1CCN(C)CC1)NC(=O)C1(c2cccc(F)c2)CC1` (stereo unspecified) showed a cytotoxicity at 10 µM of 3.54%. `CN(C)C(=O)COC1COC2(CCN(CC3CC3)CC2)C1` (stereo unspecified) gave a cytotoxicity at 10 µM of -108%. Work on `CN(C)C(=O)C1CCN(C2CCN(CC3CC3)CC2)CC1` yielded a cytotoxicity at 10 µM of 4.55%. With `Cc1cccc(CN2CCN3C[C@H](Oc4cncnc4)C[C@H]3C2)n1` the cytotoxicity at 10 µM was -91.9%. `CN(C)CCn1c2c(ccc1=O)CC(NC(=O)c1ccsc1)CC2` (stereo unspecified) showed a cytotoxicity at 10 µM of 2.15%. For `O[C@@H]1CC(CNCc2cccc(Cl)c2)(COc2cccnc2)C[C@@H]1O` (stereo partly specified), the cytotoxicity at 10 µM was -1.29%. `O=C1C[C@@H]2CC[C@H](CN1)N2C1CCOCC1` showed a cytotoxicity at 10 µM of -5.1%.
